# Key:
# Type in all cases: functional
# Rattus norvegicus [1] = test: Compound was tested for the inhibition of rat reversed passive Arthus pleurisy after peroral administration of 100 mg/kg dose at 0.37 mL of exudate volume with 0.46 mL of control (injected intrapleurally); conditions: route oral
# Summary of the method: (§1)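 Male Wistar rats (about 250 g) were given compound orally before the antiserum. Under ether anesthesia, 0.2 mL rabbit anti-egg albumin antiserum was injected intrapleurally. After 30 min, egg albumin (15 mg/100 g body weight in 0.1 mL saline) was given iv. Rats were killed 4.5 h later and the thoracic cavity was rinsed with 5 mL saline. Exudate volume and infiltrated cell number were measured, with inhibition % versus controls as mean ± SEM.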
# Rattus norvegicus [2] = test: Compound was tested for the inhibition of rat reversed passive Arthus pleurisy after peroral administration of 100 mg/kg dose at 1.59+/-0.13*10e6 no of cells with 2.17*10e6 cells of control; conditions: route oral; summary of the method: as §1
# Rattus norvegicus [3] = test: Inhibition of carrageenan-induced rat's paw edema (CPE) after peroral administration of 100 mg/kg dose.; conditions: route oral
# Summary of the method: (§2)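 Male Wistar rats (about 150 g) were dosed orally with compound suspended in 5% arabic gum, 1 h before a subplantar hind-paw injection of 0.1 mL saline. The irritant was 1% zymosan for 33 or 1% λ-carrageenin for 34. Paw volume was measured by plethysmograph before dosing and at 4 h (zymosan) or 3 h (carrageenin). Swelling is relative to initial volume, as mean ± SEM. % inhibition is versus the control group's mean swelling.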
# Rattus norvegicus [4] = test: Antiinflammatory activity on Carrageenan rat's paw edema(CPE) after peroral administration of 100 mg/kg dose with control swelling of 64.2%; conditions: route oral
# Rattus norvegicus [5] = test: Antiinflammatory activity on Zymosan-induced rat's paw edema(ZPE) after peroral administration of 100 mg/kg dose with control swelling of 71.7%; conditions: route oral
# Summary of the method: (§3)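 Male Wistar rats weighing about 150 g were dosed orally with compound suspended in 5% arabic gum. 1 h later, 1% zymosan in 0.1 mL saline was injected subplantarly into the hind paw. Paw volume was measured by plethysmograph before dosing and 4 h after zymosan, with edema as the volume difference. Inhibition % was derived from mean swelling versus the control group.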
# Rattus norvegicus [6] = test: Inhibition of Zymosan-induced rat's paw edema(ZPE) after peroral administration of 100 mg/kg dose.; conditions: route oral; summary of the method: as §2
# Rattus norvegicus [7] = test: Antiinflammatory activity on Carrageenan rat's paw edema(CPE) after peroral administration of 100 mg/kg dose with control swelling of 68.1%; conditions: route oral
# Rattus norvegicus [8] = test: Compound was tested for the inhibition of rat reversed passive Arthus pleurisy after peroral administration of 100 mg/kg dose at 4.66*10e6 no of cells with 5.72*10e6 cells of control; conditions: route oral
# Summary of the method: (§4)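 Male Wistar rats (about 250 g) under ether received 0.2 mL rabbit anti-egg-albumin antiserum intrapleurally. Thirty min later they got 15 mg EA/100 g body weight in 0.1 mL saline iv. Compounds were given orally beforehand. Rats were killed 4.5 h after induction and the thoracic cavity rinsed with 5 mL saline. Exudate volume and infiltrated cell count were read as mean ± SE. % inhibition is versus control.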
# Rattus norvegicus [9] = test: Antiinflammatory activity on Zymosan-induced rat's paw edema(ZPE) after peroral administration of 100 mg/kg dose with control swelling of 62.8%; conditions: route oral; summary of the method: as §3
# Rattus norvegicus [10] = test: Compound was tested for the inhibition of rat reversed passive Arthus pleurisy after peroral administration of 100 mg/kg dose at 0.65 mL of exudate volume with 0.84 mL of control (injected intrapleurally); conditions: route oral; summary of the method: as §1
# Rattus norvegicus [11] = test: Antiinflammatory activity on Carrageenan rat's paw edema(CPE) after peroral administration of 10 mg/kg dose with control swelling of 75.8%; conditions: route oral
# Rattus norvegicus [12] = test: Antiinflammatory activity on Carrageenan rat's paw edema(CPE) after peroral administration of 3 mg/kg dose with control swelling of 75.8%; conditions: route oral
# Rattus norvegicus [13] = test: Compound was tested for the inhibition of Zymosan-induced rat's paw edema(ZPE) after peroral administration of 3 mg/kg dose; conditions: route oral; summary of the method: as §3
# Rattus norvegicus [14] = test: Antiinflammatory activity on Zymosan-induced rat's paw edema(ZPE) after peroral administration of 3 mg/kg dose with control swelling of 55.1%; conditions: route oral; summary of the method: as §3
# Rattus norvegicus [15] = test: Antiinflammatory activity on Zymosan-induced rat's paw edema(ZPE) after peroral administration of 100 mg/kg dose with control swelling of 55.1%; conditions: route oral; summary of the method: as §3
# Rattus norvegicus [16] = test: Compound was tested for the inhibition of Carrageenan rat's paw edema(CPE) after peroral administration of 3 mg/kg dose; conditions: route oral
# Rattus norvegicus [17] = test: Compound was tested for the inhibition of arachidonic acid-induced rat's paw edema(APE) after peroral administration of 10 mg/kg dose; conditions: route oral
# Summary of the method: (§5)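 Test: arachidonic acid paw edema in male Wistar rats of about 150 g. Oral dosing in 5% arabic gum came 1 h before subplantar injection of 1% arachidonic acid sodium salt in 0.1 mL saline into the hind paw. Plethysmograph paw volume was read before dosing and 1 h post-irritant, and edema = volume difference. % inhibition was taken from mean swelling against controls.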
# Rattus norvegicus [18] = test: Compound was tested for the inhibition of Carrageenan rat's paw edema(CPE) after peroral administration of 10 mg/kg dose; conditions: Rattus norvegicus, po
# Rattus norvegicus [19] = test: Compound was tested for the inhibition of arachidonic acid-induced rat's paw edema(APE) after peroral administration of 10 mg/kg dose with control swelling of 51.6%; conditions: route oral; summary of the method: as §5
# Rattus norvegicus [20] = test: Antiinflammatory activity on Zymosan-induced rat's paw edema(ZPE) after peroral administration of 10 mg/kg dose with control swelling of 55.1%; conditions: route oral; summary of the method: as §3
# Rattus norvegicus [21] = test: Compound was tested for the inhibition of Zymosan-induced rat's paw edema(ZPE) after peroral administration of 10 mg/kg dose; conditions: po; summary of the method: as §3
# Rattus norvegicus [22] = test: Compound was tested for the inhibition of Zymosan-induced rat's paw edema(ZPE) after peroral administration of 30 mg/kg dose; conditions: route oral; summary of the method: as §3
# Rattus norvegicus [23] = test: Compound was tested for the inhibition of rat reversed passive Arthus pleurisy after peroral administration of 100 mg/kg dose at 2.13*10e6 no of cells with 3.86*10e6 cells of control; conditions: route oral; summary of the method: as §1
# Rattus norvegicus [24] = test: Compound was tested for the inhibition of arachidonic acid-induced rat's paw edema(APE) after peroral administration of 30 mg/kg dose; conditions: route oral; summary of the method: as §5
# Rattus norvegicus [25] = test: Antiinflammatory activity on Zymosan-induced rat's paw edema(ZPE) after peroral administration of 10 mg/kg dose with control swelling of 68.1%; conditions: route oral; summary of the method: as §3
# Rattus norvegicus [26] = test: Compound was tested for the inhibition of arachidonic acid-induced rat's paw edema(APE) after peroral administration of 30 mg/kg dose with control swelling of 51.6%; conditions: route oral
# Rattus norvegicus [27] = test: Compound was tested for the inhibition of arachidonic acid-induced rat's paw edema(APE) after peroral administration of 3 mg/kg dose; conditions: route oral; summary of the method: as §5
# Rattus norvegicus [28] = test: Antiinflammatory activity on Zymosan-induced rat's paw edema(ZPE) after peroral administration of 3 mg/kg dose with control swelling of 68.1%; conditions: route oral; summary of the method: as §3
# Rattus norvegicus [29] = test: Compound was tested for the inhibition of rat reversed passive Arthus pleurisy after peroral administration of 10 mg/kg dose at 0.53+/-0.05 mL of exudate volume (injected intrapleurally); conditions: route oral; summary of the method: as §1
# Rattus norvegicus [30] = test: Antiinflammatory activity on Zymosan-induced rat's paw edema(ZPE) after peroral administration of 30 mg/kg dose with control swelling of 68.1%; conditions: route oral; summary of the method: as §3
# Rattus norvegicus [31] = test: Antiinflammatory activity on Carrageenan rat's paw edema(CPE) after peroral administration of 30 mg/kg dose with control swelling of 75.8%; conditions: route oral
# Rattus norvegicus [32] = test: Compound was tested for the inhibition of rat reversed passive Arthus pleurisy after peroral administration of 25 mg/kg dose at 4.74+/-0.24*10e6 no of cells; conditions: route oral; summary of the method: as §4
# Rattus norvegicus [33] = test: Compound was tested for the inhibition of rat reversed passive Arthus pleurisy after peroral administration of 5 mg/kg dose at 0.73+/-0.03 mL of exudate volume (injected intrapleurally); conditions: route oral; summary of the method: as §4
# Rattus norvegicus [34] = test: Compound was tested for the inhibition of rat reversed passive Arthus pleurisy after peroral administration of 100 mg/kg dose at 0.08 mL of exudate volume with 0.86 mL of control (injected intrapleurally); conditions: route oral; summary of the method: as §1
# Rattus norvegicus [35] = test: Compound was tested for the inhibition of arachidonic acid-induced rat's paw edema(APE) after peroral administration of 3 mg/kg dose with control swelling of 51.6%; conditions: route oral; summary of the method: as §5
# Rattus norvegicus [36] = test: Compound was tested for the inhibition of rat reversed passive Arthus pleurisy after peroral administration of 5 mg/kg dose at 2.79 +/- 0.19*10e6 no of cells; conditions: route oral; summary of the method: as §4
# Rattus norvegicus [37] = test: Compound was tested for the inhibition of rat reversed passive Arthus pleurisy after peroral administration of 100 mg/kg dose at 0.08+/-0.01 mL of exudate volume (injected intrapleurally); conditions: route oral; summary of the method: as §1
# Rattus norvegicus [38] = test: Compound was tested for the inhibition of rat reversed passive Arthus pleurisy after peroral administration of 25 mg/kg dose at 0.4+/-0.07 mL of exudate volume (injected intrapleurally); conditions: route oral; summary of the method: as §4
# Rattus norvegicus [39] = test: Compound was tested for the inhibition of rat reversed passive Arthus pleurisy after peroral administration of 10 mg/kg dose at 4.6+/-0.25*10e6 no of cells; conditions: route oral; summary of the method: as §1
# Rattus norvegicus [40] = test: Compound was tested for the inhibition of rat reversed passive Arthus pleurisy after peroral administration of 100 mg/kg dose at 2.13+/-0.24*10e6 no of cells; conditions: route oral; summary of the method: as §1
# Rattus norvegicus [41] = test: Compound was tested for the inhibition of rat reversed passive Arthus pleurisy after peroral administration of 100 mg/kg dose at 4.35*10e6 no of cells with 3.62*10e6 cells of control; conditions: route oral; summary of the method: as §4
# Rattus norvegicus [42] = test: Compound was tested for the inhibition of rat reversed passive Arthus pleurisy after peroral administration of 100 mg/kg dose at 0.94 mL of exudate volume with 0.86 mL of control (injected intrapleurally); conditions: route oral; summary of the method: as §1
Structure (SMILES),inhibition in vivo at 100 mg/kg (Rattus norvegicus [3]) [%],Swelling (Rattus norvegicus [4]) [%],Swelling (Rattus norvegicus [5]) [%],inhibition in vivo at 100 mg/kg (Rattus norvegicus [6]) [%],Swelling (Rattus norvegicus [11]) [%],Swelling (Rattus norvegicus [12]) [%],inhibition in vivo at 3 mg/kg (Rattus norvegicus [13]) [%],inhibition in vivo at 3 mg/kg (Rattus norvegicus [16]) [%],inhibition in vivo at 10 mg/kg (Rattus norvegicus [17]) [%],Swelling (Rattus norvegicus [19]) [%],inhibition in vivo at 10 mg/kg (Rattus norvegicus [21]) [%],inhibition in vivo at 30 mg/kg (Rattus norvegicus [22]) [%],further results
O=C(Nc1cnccn1)c1c(O)c2cccnc2n(-c2ccccc2)c1=O,21.2,50.6,50.5,29.6,,,,,,,,,inhibition in vivo at 100 mg/kg (Rattus norvegicus [1]): 24.3%; inhibition in vivo at 100 mg/kg (Rattus norvegicus [2]): 26.7%
Cc1ccc(NC(=O)c2c(O)c3cccnc3n(-c3ccccc3)c2=O)cc1,2.2,,,-3.5,,,,,,,,,Swelling (Rattus norvegicus [7]): 66.6%; inhibition in vivo at 100 mg/kg (Rattus norvegicus [8]): 21.5%; Swelling (Rattus norvegicus [9]): 65%; inhibition in vivo at 100 mg/kg (Rattus norvegicus [10]): 22.4%
CN1C(C(=O)Nc2ccccn2)=C(O)c2ccccc2S1(=O)=O [PIROXICAM],,,,,25.8,34.4,2.2,54.6,17.2,42.7,9.4,8.7,Swelling (Rattus norvegicus [14]): 53.9%; Swelling (Rattus norvegicus [15]): 50.3%; inhibition in vivo at 10 mg/kg (Rattus norvegicus [18]): 66%; Swelling (Rattus norvegicus [20]): 61.7%
O=C(Nc1ccncc1)c1c(O)c2cccnc2n(-c2ccccc2)c1=O,24.3,48.6,46.7,34.9,71.3,72.1,11.9,4.9,50.6,25.5,20.3,28.8,inhibition in vivo at 100 mg/kg (Rattus norvegicus [23]): 58.6%; inhibition in vivo at 30 mg/kg (Rattus norvegicus [24]): 43.6%; Swelling (Rattus norvegicus [25]): 54.3%; Swelling (Rattus norvegicus [26]): 29.1%; inhibition in vivo at 3 mg/kg (Rattus norvegicus [27]): 36%; Swelling (Rattus norvegicus [28]): 60.6%; inhibition in vivo at 10 mg/kg (Rattus norvegicus [29]): 32.9%; Swelling (Rattus norvegicus [30]): 48.5%; Swelling (Rattus norvegicus [31]): 58.8%; inhibition in vivo at 25 mg/kg (Rattus norvegicus [32]): 33.3%; inhibition in vivo at 5 mg/kg (Rattus norvegicus [33]): -3.2%; inhibition in vivo at 100 mg/kg (Rattus norvegicus [34]): 100%; Swelling (Rattus norvegicus [35]): 33%; inhibition in vivo at 5 mg/kg (Rattus norvegicus [36]): 26%; inhibition in vivo at 100 mg/kg (Rattus norvegicus [37]): 100%; inhibition in vivo at 25 mg/kg (Rattus norvegicus [38]): 51.4%; inhibition in vivo at 10 mg/kg (Rattus norvegicus [39]): 35.8%; inhibition in vivo at 100 mg/kg (Rattus norvegicus [40]): 58.6%
O=C(Nc1ccccc1)c1c(O)c2cccnc2n(-c2ccccc2)c1=O,-15,73.8,68.4,4.6,,,,,,,,,
CN(C)CCNC(=O)c1c(O)c2cccnc2n(-c2ccccc2)c1=O,18.4,52.4,55.5,22.6,,,,,,,,,inhibition in vivo at 100 mg/kg (Rattus norvegicus [41]): -16.6%; inhibition in vivo at 100 mg/kg (Rattus norvegicus [42]): -10.4%
